Ratio and IC50 data for 13 compounds are collected here from ChEMBL document CHEMBL2203168, “Amine linked flavonoid dimers as modulators for P-glycoprotein-based multidrug resistance: structure-activity relationship and mechanism of modulation” (J Med Chem, 2012).

Experiment [1] is filed under the species Homo sapiens. The experiment is described as follows: Inhibition of P-gp-mediated paclitaxel resistance in human LCC6MDR cells assessed as fold decrease in paclitaxel IC50 for cytotoxic activity at 1 uM after 5 days by MTS assay relative to parental cells. It is filed as cell-based. Background: Tetrazolium dyes change colour on reduction, which living cells bring about.

For experiment [2], the species on record is Homo sapiens. The experiment is described as follows: Inhibition of P-gp-mediated paclitaxel resistance in human LCC6MDR cells assessed as fold decrease in paclitaxel IC50 for cytotoxic activity at 0.5 uM after 5 days by MTS assay relative to parental cells. The experiment is classed as cell-based.
Experiment [3] has as its system MDR. The experiment can be described thus: Cytotoxicity against human MDA435/LCC6MDR cells expressing MDR after 72 hrs. It is filed as functional, cell-based. Summed up:
(§1)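 Cells seeded at 1 × 10⁴ per well in supplemented DMEM and given graded doses of dimer for 72 h at 37 °C, 5% CO₂. Survival measured and IC50 derived. N = 1–3 independent experiments, mean ± SEM.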

A short description of experiment [4]: Cytotoxicity against human LCC-6 cells after 72 hrs. It is filed as functional, cell-based. The note with it: LCC-6, 72 h. Summed up: as §1
Experiment [5] relates to L929. The experiment can be described thus: Cytotoxicity against mouse L929 cells after 72 hrs. It is filed as cell-based. The settings on record: L929, 72 h. The method in brief:
as §1

Structures are written as SMILES. Some results are limits rather than exact numbers.

As a reminder, the IC50 is the concentration that inhibits the measured activity by half. Low readings indicate greater potency, high ones weaker potency. Consider `CC(C)(C)OC(=O)N(CCOCCOc1ccc(-c2oc3ccccc3c(=O)c2OCc2ccccc2)cc1)CCOCCOc1ccc(-c2oc3ccccc3c(=O)c2OCc2ccccc2)cc1`, for which the Ratio in experiment [1] is 1.2; in experiment [2] it was 1.1. In addition, the IC50 in experiment [3] and in experiment [4] was greater than 100 µM each time.
Consider `O=C(O)CCC(=O)N(CCOCCOc1ccc(-c2cc(=O)c3ccccc3o2)cc1)CCOCCOc1ccc(-c2cc(=O)c3ccccc3o2)cc1`, for which the Ratio in experiment [1] worked out at 0.9; in experiment [2] it was 1.1. Also, the values for the concentration for half-maximal inhibition (IC50) in experiment [3] and in experiment [4] were greater than 100 µM and 78.4 µM, respectively.
Take `O=C(c1ccccc1)N(CCOCCOc1ccc(-c2cc(=O)c3ccccc3o2)cc1)CCOCCOc1ccc(-c2cc(=O)c3ccccc3o2)cc1`: the values for the Ratio in experiment [1] and in experiment [2] were 42.5 and 7.5, respectively. The half-maximal inhibitory concentration (IC50) is greater than 100 µM in experiment [3], greater than 100 µM in experiment [4] and 95 µM in experiment [5].
In the case of `CCOC(=O)CCN(CCOCCOc1ccc(-c2cc(=O)c3ccccc3o2)cc1)CCOCCOc1ccc(-c2cc(=O)c3ccccc3o2)cc1`, the Ratio in experiment [1] worked out at 43.7; in experiment [2], 5.3. Also, the results for the concentration for half-maximal inhibition (IC50) in experiment [3], in experiment [4] and in experiment [5] were 17.7 µM, 13.5 µM and 18.1 µM, respectively.
Consider `CC(=O)O[C@H]1C(=O)[C@@]2(C)[C@H]([C@H](OC(=O)c3ccccc3)[C@]3(O)C[C@H](OC(=O)[C@H](O)[C@@H](NC(=O)c4ccccc4)c4ccccc4)C(C)=C1C3(C)C)[C@]1(OC(C)=O)CO[C@@H]1C[C@@H]2O`, for which the Ratio in experiment [1] turned out to be 1.
Consider `Cc1ccc(S(=O)(=O)N(CCOCCOc2ccc(-c3cc(=O)c4ccccc4o3)cc2)CCOCCOc2ccc(-c3cc(=O)c4ccccc4o3)cc2)cc1`, for which the Ratio worked out at 21.6 in experiment [1] and 5.8 in experiment [2]. Moreover, the 50% inhibitory concentration (IC50) in experiment [3], in experiment [4] and in experiment [5] was greater than 100 µM throughout.
As for `CC(C)(C)OC(=O)N(CCOCCOc1ccc(-c2cc(=O)c3cc(F)ccc3o2)cc1)CCOCCOc1ccc(-c2cc(=O)c3cc(F)ccc3o2)cc1`, the Ratio came out at 31.9 in experiment [1] and 11.3 in experiment [2]. Besides, the IC50 in experiment [3], in experiment [4] and in experiment [5] was greater than 100 µM in each case.
With `C[C@H](N)C(=O)N(CCOCCOc1ccc(-c2cc(=O)c3ccccc3o2)cc1)CCOCCOc1ccc(-c2cc(=O)c3ccccc3o2)cc1`, the values for the Ratio in experiment [1] and in experiment [2] were 0.9 and 1, respectively. Also, the figures for the concentration for half-maximal inhibition (IC50) in experiment [3] and in experiment [4] were 4.6 µM and 4.4 µM, respectively.
The corresponding values for `COc1cccc2oc(-c3ccc(OCCOCCNCCOCCOc4ccc(-c5cc(=O)c6c(OC)cccc6o5)cc4)cc3)cc(=O)c12` are 1.2, 1.2, 10.2 µM and 8.8 µM.
The corresponding values for `CN(C)c1cccc2c(S(=O)(=O)N(CCOCCOc3ccc(-c4cc(=O)c5ccccc5o4)cc3)CCOCCOc3ccc(-c4cc(=O)c5ccccc5o4)cc3)cccc12` are 1.3, 1.4, greater than 100 µM and greater than 100 µM.
Consider `C/C=C/C[C@@H](C)C(=O)[C@H]1C(=O)N[C@@H](C(C)C)C(=O)N(C)CC(=O)N(C)[C@@H](CC(C)C)C(=O)N[C@@H](C(C)C)C(=O)N(C)[C@@H](CC(C)C)C(=O)N[C@@H](C)C(=O)N[C@H](C)C(=O)N(C)[C@@H](CC(C)C)C(=O)N(C)[C@@H](CC(C)C)C(=O)N(C)[C@@H](C(C)C)C(=O)N1C` [VALSPODAR], for which the Ratio in experiment [1] was determined as 85.1. Moreover, the IC50 was 14.6 µM in experiment [3], 25.3 µM in experiment [4] and greater than 100 µM in experiment [5].
For the compound `O=c1cc(-c2ccc(OCCOCCOCCOCCOc3ccc(-c4cc(=O)c5ccccc5o4)cc3)cc2)oc2ccccc12`, the results for the Ratio in experiment [1] and in experiment [2] were 17.2 and 6.2, respectively.
Consider `COc1cc(-c2cc(=O)c3ccccc3o2)ccc1OCCOCCNCCOCCOc1ccc(-c2cc(=O)c3ccccc3o2)cc1OC`, for which the Ratio in experiment [1] amounted to 1.1; in experiment [2] it was 0.8. Also, the IC50 in experiment [3] was determined as 23.8 µM; in experiment [4], 12.8 µM.
